{"source": "paper PMC3464052", "about": "(Journal of medicinal chemistry, 2012)", "key": {"human α4β2-nAChRs [1]": {"biological_target": "T1, human α4β2-nAChRs (Homo sapiens, UniProt P17787+P43681)", "assay": "86Rb+ ion flux assay, SH-EP1 cells", "format": "cell-based", "conditions": "mixture of HS and LS α4β2-nAChRs", "outline": "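Human α4β2-nAChRs stably expressed in SH-EP1 cells, as a mixture of high- and low-sensitivity forms. Agonist responses are expressed relative to a maximally efficacious concentration of the full agonist carbamylcholine. Inactivation of function is measured after a 10 min pre-exposure to test compound. Concentration-response curves are fitted by semi-logarithmic nonlinear regression.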"}, "α4β2-nAChR": {"biological_target": "α4β2-nAChR (Rattus norvegicus, UniProt P09483+P12390)", "assay": "[3H]epibatidine binding competition, heterologously expressed α4β2-nAChR", "conditions": "from Ki values"}, "mice [2]": {"test_system": "mice", "assay": "Mouse forced swim test", "format": "in vivo"}, "[3]": {"assay": "Liver microsome stability, dog", "format": "in vitro ADME", "conditions": "dog liver microsomes, 1 h, 2 μM"}, "[4]": {"assay": "Liver microsome stability, mouse", "format": "in vitro ADME", "conditions": "mouse liver microsomes, 1 h, 2 μM"}, "[5]": {"assay": "Liver microsome stability, rat", "format": "in vitro ADME", "conditions": "rat liver microsomes, 1 h, 2 μM"}, "[6]": {"assay": "Liver microsome stability, human", "format": "in vitro ADME", "conditions": "human liver microsomes, 1 h, 2 μM"}, "mice [7]": {"test_system": "mice", "assay": "SmartCube automated behavioral signature", "format": "in vivo, mouse", "conditions": "i.p., 15 min before testing"}, "human α4β2-nAChRs [8]": {"biological_target": "T1, human α4β2-nAChRs", "conditions": "cited from earlier work"}, "Ct-AChBP": {"biological_target": "Ct-AChBP (Capitella teleta, UniProt I6L8L2)", "assay": "biochemical", "format": "binding"}, "[9]": {"conditions": "1 h incubation, starting concentration 1 μM; ref [16]; cited from earlier work"}, "[10]": {"conditions": "intraperitoneally, 3 or 10 mg/kg"}}, "note": "Where two headings read alike, the source gives them in different places.", "data": [{"compound": "FCC[C@H]1C[C@@H]1c1cncc(OC[C@@H]2CCN2)c1.O=C(O)C(F)(F)F", "note": "[compound 12, 3-[(2(S)-Azetidinyl)methoxy]-5-[(1S,2R)-2-(2-fluoroethyl)cyclopropyl]pyridine Trifluoroacetate]", "values": [{"measurement": "Agonism Hill slope", "setting": "human α4β2-nAChRs [1]", "value": "1.3±0.5"}, {"measurement": "Inactivation Hill Slope", "setting": "human α4β2-nAChRs [1]", "value": "−1.2±0.4"}, {"measurement": "selectivity for α4β2- over α3β4-nAChRs", "setting": "α4β2-nAChR", "value": "greater than 16000 fold"}, {"measurement": "effect in the forced swim test", "setting": "mice [2]; intraperitoneally or orally", "value": "antidepressant-like effect"}, {"measurement": "minimal dose with significant reduction in immobility", "setting": "mice [2]; intraperitoneally or orally", "value": 3, "unit": "mg/kg"}, {"measurement": "compound remained unchanged", "setting": "[3]", "value": "no less than 98%"}, {"measurement": "compound remained unchanged", "setting": "[4]", "value": "no less than 98%"}, {"measurement": "compound remained unchanged", "setting": "[5]", "value": "no less than 98%"}, {"measurement": "compound remained unchanged", "setting": "[6]", "value": "no less than 98%"}, {"measurement": "SmartCube behavioral signature", "setting": "mice [7]", "value": "signature of activity suggesting potential antidepressant-like effect"}]}, {"compound": "CN1CCC[C@H]1c1cccnc1", "note": "[compound 1, nicotine, reference compound]", "values": [{"measurement": "Agonism Hill slope", "setting": "human α4β2-nAChRs [8]", "value": "1.0±0.1"}, {"measurement": "Inactivation Hill Slope", "setting": "human α4β2-nAChRs [8]", "value": "−0.8±0.09"}]}, {"compound": "CC[C@H]1C[C@@H]1c1cncc(OC[C@@H]2CCN2)c1.O=C(O)C(F)(F)F", "note": "[compound 10, 3-[(2(S)-Azetidinyl)methoxy]-5-((1S,2S)-2-ethylcyclopropyl)pyridine Trifluoroacetate]", "values": [{"measurement": "Agonism Hill slope", "setting": "human α4β2-nAChRs [1]", "value": "1.1±0.2"}, {"measurement": "Inactivation Hill Slope", "setting": "human α4β2-nAChRs [1]", "value": "−1.1±0.3"}, {"measurement": "effect in the forced swim test", "setting": "mice [2]; [10]", "value": "no significant effect"}, {"measurement": "SmartCube behavioral signature", "setting": "mice [7]", "value": "signature of activity suggesting potential antidepressant-like effect"}]}, {"compound": "CNC(=O)OCC[C@H]1C[C@@H]1c1cncc(OC[C@@H]2CCN2)c1", "note": "[compound 6]", "values": [{"measurement": "Ki", "setting": "Ct-AChBP", "value": "22 ± 3", "unit": "nM"}, {"measurement": "SmartCube behavioral signature", "setting": "mice [7]", "value": "signature of activity suggesting potential antidepressant-like effect"}, {"measurement": "tested compound remained unchanged", "setting": "[9]", "value": 98, "unit": "%"}]}, {"compound": "CN[C@H]1CC[C@@H](c2ccc(Cl)c(Cl)c2)c2ccccc21", "note": "[sertraline, reference compound]", "values": [{"measurement": "effect on immobility in the forced swim test", "setting": "mice [2]; positive control, 20 mg/kg", "value": "expected decrease in immobility"}]}, {"compound": "OCC[C@H]1C[C@@H]1c1cncc(OC[C@@H]2CCN2)c1", "note": "[compound 5]", "values": [{"measurement": "Agonism Efficacy at HS", "setting": "human α4β2-nAChRs [8]; HS α4β2-nAChR, extrapolated using sazetidine-A as full agonist, ref [16]", "value": "92±6", "unit": "%"}, {"measurement": "Inactivation Efficacy", "setting": "human α4β2-nAChRs [8]; mixture of HS and LS, ref [16]", "value": "62±1", "unit": "%"}, {"measurement": "Agonism Hill slope", "setting": "human α4β2-nAChRs [8]; ref [16]", "value": "1.0±0.4"}, {"measurement": "Inactivation Hill Slope", "setting": "human α4β2-nAChRs [8]; ref [16]", "value": "−1.4±0.2"}, {"measurement": "SmartCube behavioral signature", "setting": "mice [7]", "value": "signature of activity suggesting potential antidepressant-like effect"}]}, {"compound": "FC(F)C[C@H]1C[C@@H]1c1cncc(OC[C@@H]2CCN2)c1.O=C(O)C(F)(F)F", "note": "[compound 13, 3-[(2(S)-Azetidinyl)methoxy]-5-[(1S,2R)-2-(2,2-difluoroethyl)cyclopropyl]pyridine Trifluoroacetate]", "values": [{"measurement": "Agonism Hill slope", "setting": "human α4β2-nAChRs [1]", "value": "1.4±0.4"}, {"measurement": "Inactivation Hill Slope", "setting": "human α4β2-nAChRs [1]", "value": "−1.1±0.3"}, {"measurement": "selectivity for α4β2- over α3β4-nAChRs", "setting": "α4β2-nAChR", "value": "greater than 16000 fold"}, {"measurement": "effect in the forced swim test", "setting": "mice [2]; [10]", "value": "no significant effect"}, {"measurement": "SmartCube behavioral signature", "setting": "mice [7]", "value": "signature of activity suggesting potential antidepressant-like effect"}]}]}
